Laboratory results published in ChEMBL document CHEMBL1122092, “Synthesis of some potential antihypertensive phthalazinyl- and quinoxalinylguanidines” (J Med Chem, 1982).

Legend:
[1] = tested on: Rattus norvegicus; test: Percent change of mean arterial blood pressure in conscious DOCA Hypertensive rat at 2 hour, after administration of dose 10 mL (mg/kg po); format: functional
Summary of the method: (§1)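 Male DOCA (metacorticoid) hypertensive rats, conscious, with an aortic catheter implanted under halothane anaesthesia at least 48 h beforehand. Fasted 18 h, then dosed orally; saline vehicle 10 mL. Blood pressure recorded via pressure transducer with minimal restraint; a tachograph triggered by the pulse gave heart rate. Percent change from pre-dose control read at 1, 2, 3, 5 and 22 h.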

[2] = tested on: Rattus norvegicus; test: Percent change of heart rate in conscious DOCA Hypertensive rat at 22 hour after administration of dose of 10 mL (mg/kg po); format: functional; summary of the method: as §1
[3] = tested on: Rattus norvegicus; test: Percent change of heart rate in conscious DOCA Hypertensive rat at 3 hour after administration of dose of 10 mL (mg/kg po); format: functional; summary of the method: as §1
[4] = tested on: Rattus norvegicus; test: Percent change of mean arterial blood pressure in conscious DOCA Hypertensive rat at 3 hour, after administration of dose 10 mL (mg/kg po); format: functional; summary of the method: as §1
[5] = tested on: Rattus norvegicus; test: Percent change of heart rate in conscious DOCA Hypertensive rat at 2 hour after administration of dose of 10 mL (mg/kg po); format: functional; summary of the method: as §1
[6] = tested on: Rattus norvegicus; test: Percent change of mean arterial blood pressure in conscious DOCA Hypertensive rat at 1 hour, after administration of dose 10 mL (mg/kg po); format: functional; summary of the method: as §1
[7] = tested on: Rattus norvegicus; test: Percent change of mean arterial blood pressure in conscious DOCA Hypertensive rat at 5 hour, after administration of dose 10 mL (mg/kg po); format: functional; summary of the method: as §1
[8] = tested on: Rattus norvegicus; test: Percent change of heart rate in conscious DOCA Hypertensive rat at 5 hour after administration of dose of 10 mL (mg/kg po); format: functional; summary of the method: as §1
[9] = tested on: Rattus norvegicus; test: Percent change of heart rate in conscious DOCA Hypertensive rat at 1 hour after administration of dose of 10 mL (mg/kg po); format: functional; summary of the method: as §1
[10] = tested on: Rattus norvegicus; test: Percent change of mean arterial blood pressure in conscious DOCA Hypertensive rat at 22 hour, after administration of dose 10 mL (mg/kg po); format: functional; summary of the method: as §1
[11] = biological target: Adrenergic receptor alpha; test: In vitro presynaptic antagonist activity against Alpha adrenergic receptor in rat vas deferens; format: functional, tissue-based
Summary of the method: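 Rat vas deferens under 0.1 Hz stimulation; cumulative clonidine concentration-response curves run with increasing concentrations of test agent to gauge presynaptic α-antagonism; pA2 reported. Mean of three experiments ± SEM.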

[12] = tested on: Rattus norvegicus; test: In vivo threshold intravenous dose required to cause reversal of clonidine on hypogastric nerves in pithed rat; format: functional, Hypogastric nerve
Summary of the method: (§2)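 Pithed rats given clonidine 30 μg/kg iv, which acts presynaptically (hypogastric nerve response) and postsynaptically (pressor response). Test agents were then injected iv to find the threshold dose reversing each clonidine action. Five rats per drug.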

[13] = biological target: Adrenergic receptor alpha; test: In vitro postsynaptic antagonist activity against Alpha adrenergic receptor in rat anococcygeus muscle; format: functional, tissue-based
Summary of the method: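 Rat anococcygeus muscle; cumulative noradrenaline concentration-response curves obtained as control and again with increasing concentrations of test agent present; postsynaptic α-antagonism expressed as pA2. Mean of three experiments ± SEM.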

[14] = tested on: Rattus norvegicus; test: In vivo threshold intravenous dose required to cause reversal of clonidine on blood pressure in pithed rat; format: functional; summary of the method: as §2

pA2 [11]	pA2 [13]	Compound	Change [1] [%]	Change [2] [%]	Change [3] [%]	Change [4] [%]	Change [5] [%]	Change [6] [%]	Change [7] [%]	Change [8] [%]	Change [9] [%]	Change [10] [%]	Dose [12] [mg/kg]	Dose [14] [mg/kg]
		Nc1nnc2c3ccccc3cnn12	-19	7	6	-20	7	-14	-23	2	8	-3		
6.6	5.2	CCCC/N=C(\N)Nc1nncc2ccccc12	-10	11	21	-12	19	-10	-9	18	14	8	1	1
		CNc1nnc2c3ccccc3cnn12	-13	-10	-25	-12	-25	-12	-5	-25	-23	4		
6.3	< 5.5	CCCC/N=C(/N)Nc1nc2ccccc2nc1C	-5	2	-5	0	-2	-3	5	-4	3	20	>1	>1
5.7	4.9	N=C(N)Nc1nncc2ccccc12	-20	3	7	-24	-14	-22	-20	1	2	4	3	1
		NNc1nncc2ccccc12 [HYDRALAZINE]	-45	8	2	-44	-1	-47	-39	11	-5	-15		
		Cc1ccc(N(CC2=NCCN2)c2cccc(O)c2)cc1 [PHENTOLAMINE]	-34	7	18	-33	22	-41	-22	11	21	6	0.03	0.03

Compound	pA2 [11]	pA2 [13]	Change [1] [%]	Change [2] [%]	Change [3] [%]	Change [4] [%]	Change [5] [%]	Change [6] [%]	Change [7] [%]	Change [8] [%]	Change [9] [%]	Change [10] [%]	Dose [12] [mg/kg]	Dose [14] [mg/kg]
c1ccc2c(NC3=NCCN3)nncc2c1	6	4.8											3	0.3
